{"data": "Measurements pooled from the literature", "BCHE": "Cholinesterase (BCHE, Equus caballus, UniProt P81908)", "SLC6A4": "Sodium-dependent serotonin transporter (SLC6A4, Homo sapiens, UniProt P31645)"}
{"Compound": "CC=C1[C@H]2C=C(C)C[C@]1(N)c1cc(OC)c(=O)[nH]c1C2", "target": "BCHE", "test": "enzyme activity, inhibitor, Ellman", "IC50 [µM]": 599}
{"Compound": "O=C(CNC(=S)NN=Cc1ccc([N+](=O)[O-])cc1)c1ccc([N+](=O)[O-])cc1", "target": "BCHE", "test": "enzyme activity, inhibitor, Ellman", "IC50 [µM]": 326}
{"Compound": "C#CCNc1nc(NCCCCC2CCN(Cc3ccccc3)CC2)c(C#N)c(-c2ccccc2)c1C#N", "target": "BCHE", "test": "enzyme activity, inhibitor, Ellman", "IC50 [µM]": 0.61}
{"Compound": "CC=C1[C@H]2C=C(C)C[C@]1(N)c1cc(OCCCC)c(=O)[nH]c1C2", "target": "BCHE", "test": "enzyme activity, inhibitor, Ellman", "IC50 [µM]": 16.9}
{"Compound": "COC(=O)[C@H](CCC(=O)Nc1cccc2c1ccn2Cc1cccc(C(N)=O)c1)NC(=O)OCc1ccccc1", "target": "NAD-dependent protein deacetylase sirtuin-3, mitochondrial (SIRT3, Homo sapiens, UniProt Q9NTG7)", "test": "enzyme activity, inhibitor", "IC50 [µM]": 3.6}
{"Compound": "NC(=O)NO", "target": "Urease (Canavalia ensiformis, UniProt P07374)", "test": "enzyme activity, inhibitor", "IC50 [µM]": 7.42}
{"Compound": "CC=C1[C@H]2C=C(C)C[C@]1(N)c1cc(OCC)c(=O)[nH]c1C2", "target": "BCHE", "test": "enzyme activity, inhibitor, Ellman", "IC50 [µM]": 253}
{"Compound": "CN1C[C@H](C(=O)N[C@]2(C)O[C@@]3(O)[C@@H]4CCCN4C(=O)[C@H](Cc4ccccc4)N3C2=O)C[C@@H]2c3cccc4[nH]cc(c34)C[C@H]21", "target": "D(1A) dopamine receptor (DRD1, Homo sapiens, UniProt P21728)", "test": "ligand displacement, radioligand", "IC50 [µM]": 4.81}
{"Compound": "NC(=O)N1C[C@@H](CCN2CC=C(c3c[nH]c4cc(Cl)ccc34)CC2)c2ccccc21", "target": "SLC6A4", "test": "ligand displacement, radioligand", "setting": "cell membranes", "IC50 [µM]": 0.169}
{"Compound": "O=P(O)(O)Oc1cccc(OP(=O)(O)O)c1", "target": "Signal transducer and activator of transcription 5A, SH2 (Homo sapiens, UniProt P42229)", "test": "ligand displacement, FP", "IC50 [µM]": 50}
{"Compound": "CC=C1[C@H]2C=C(C)C[C@]1(N(C)C)c1ccc(=O)n(C)c1C2", "target": "BCHE", "test": "enzyme activity, inhibitor, Ellman", "IC50 [µM]": 259}
{"Compound": "C[C@@H](O)[C@@H]1NC(=O)[C@H](CCCCN)NC(=O)[C@@H](Cc2c[nH]c3ccccc23)NC(=O)[C@H](Cc2ccc(O)cc2)NC(=O)[C@@H](NC(=O)[C@@H](Cc2ccccc2)NC(=O)CCC(C(=O)O)N2CCN(C(CCC(=O)O)C(=O)O)CCN(C(CCC(=O)O)C(=O)O)CC2)CSSC[C@@H](C(=O)N[C@H](CO)[C@@H](C)O)NC1=O (some centres unmarked)", "target": "Somatostatin receptor type 2 (Rattus norvegicus, UniProt P30680)", "test": "ligand displacement, radioligand", "IC50 [µM]": 0.125}
{"Compound": "CCOc1ccc(C=NNC(=S)NCC(=O)c2ccc(Cl)cc2)cc1", "target": "BCHE", "test": "enzyme activity, inhibitor, Ellman", "IC50 [µM]": 334}
{"Compound": "Clc1ccc2c(C3CCN(CCc4c[nH]c5ccccc45)CC3)c[nH]c2c1", "target": "SLC6A4", "test": "ligand displacement, radioligand", "setting": "cell membranes", "IC50 [µM]": 0.0021}
